In brackets after ≈: the same amount, converted by molar mass.
How the values were obtained:
Format in all cases: functional
[1] = tested on: Streptococcus pneumoniae; assay: Antimicrobial activity against drug-resistant Streptococcus pneumoniae isolate 24 after 50 passages with moxifloxacin measured after 10 antibiotic-free subculture by multi-step resistance selection technique
Method in brief: (§1)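 Mutants selected by daily broth passage in subinhibitory drug in cation-adjusted Mueller-Hinton broth with 5% lysed horse blood. Stability was tested by 10 daily passages on blood agar without antibiotic, then macrodilution MIC.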

[2] = tested on: Streptococcus pneumoniae; assay: Antimicrobial activity against drug-resistant Streptococcus pneumoniae isolate 24 after 14 passages with Telithromycin measured after 10 antibiotic-free subculture by multi-step resistance selection technique; method in brief: as §1
[3] = tested on: Streptococcus pneumoniae; assay: Antimicrobial activity against drug-resistant Streptococcus pneumoniae isolate 24 after 50 passages by multi-step resistance selection technique
Method in brief: (§2)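 Daily serial passage in subinhibitory drug levels in 1 ml cation-adjusted Mueller-Hinton broth with 5% lysed horse blood; fresh broth for tigecycline. Each day, 10 μl were taken from the tube one to two dilutions below the MIC whose turbidity matched the growth control, and used to set the next MIC. MIC by macrodilution.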

[4] = tested on: Streptococcus pneumoniae; assay: Antimicrobial activity against drug-resistant Streptococcus pneumoniae isolate 24 by NCCLS M7-A7 method
[5] = tested on: Streptococcus pneumoniae; assay: Antimicrobial activity against drug-resistant Streptococcus pneumoniae isolate 1635 after 14 passages with azithromycin measured after 10 antibiotic-free subculture by multi-step resistance selection technique; method in brief: as §1
[6] = tested on: Streptococcus pneumoniae; assay: Antimicrobial activity against drug-resistant Streptococcus pneumoniae isolate 1635 after 50 passages by multi-step resistance selection technique; method in brief: as §2
[7] = tested on: Streptococcus pneumoniae; assay: Antimicrobial activity against drug-resistant Streptococcus pneumoniae isolate 1635 by NCCLS M7-A7 method
[8] = tested on: Streptococcus pneumoniae; assay: Antimicrobial activity against drug-resistant Streptococcus pneumoniae isolate 3243 after 41 passages with clarithromycin measured after 10 antibiotic-free subculture by multi-step resistance selection technique
[9] = tested on: Streptococcus pneumoniae; assay: Antimicrobial activity against drug-resistant Streptococcus pneumoniae isolate 3243 after 33 passages with azithromycin measured after 10 antibiotic-free subculture by multi-step resistance selection technique; method in brief: as §1
[10] = tested on: Streptococcus pneumoniae; assay: Antimicrobial activity against drug-resistant Streptococcus pneumoniae isolate 3243 after 29 passages with Telithromycin measured after 10 antibiotic-free subculture by multi-step resistance selection technique; method in brief: as §1
[11] = tested on: Streptococcus pneumoniae; assay: Antimicrobial activity against drug-resistant Streptococcus pneumoniae isolate 3243 after 50 passages by multi-step resistance selection technique
Method in brief: as §2, with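 “MIC. […]” for “MIC.”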

[12] = tested on: Streptococcus pneumoniae; assay: Antimicrobial activity against drug-resistant Streptococcus pneumoniae isolate 3243 by NCCLS M7-A7 method
[13] = tested on: Streptococcus pneumoniae; assay: Antimicrobial activity against drug-resistant Streptococcus pneumoniae isolate 3274 after 48 passages with Telithromycin measured after 10 antibiotic-free subculture by multi-step resistance selection technique; method in brief: as §1
[14] = tested on: Streptococcus pneumoniae; assay: Antimicrobial activity against drug-resistant Streptococcus pneumoniae isolate 3274 after 50 passages by multi-step resistance selection technique; method in brief: as §2
[15] = tested on: Streptococcus pneumoniae; assay: Antimicrobial activity against drug-resistant Streptococcus pneumoniae isolate 3274 by NCCLS M7-A7 method
[16] = tested on: Streptococcus pneumoniae; assay: Antimicrobial activity against drug-resistant Streptococcus pneumoniae isolate 2527 after 14 passages with gemifloxacin measured after 10 antibiotic-free subculture by multi-step resistance selection technique; method in brief: as §1
[17] = tested on: Streptococcus pneumoniae; assay: Antimicrobial activity against drug-resistant Streptococcus pneumoniae isolate 2527 after 20 passages with azithromycin measured after 10 antibiotic-free subculture by multi-step resistance selection technique; method in brief: as §1
[18] = tested on: Streptococcus pneumoniae; assay: Antimicrobial activity against drug-resistant Streptococcus pneumoniae isolate 2527 by NCCLS M7-A7 method
[19] = tested on: Streptococcus pneumoniae; assay: Antimicrobial activity against drug-resistant Streptococcus pneumoniae isolate 3665 after 50 passages by multi-step resistance selection technique
Method in brief: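 Daily serial passage in broth at subinhibitory drug levels: 1 ml cation-adjusted Mueller-Hinton broth with 5% lysed horse blood; fresh broth for tigecycline. Each day 10 μl inoculum taken from the tube one to two dilutions below MIC matching growth-control turbidity, used to set next MIC. Continued until ≥8-fold MIC rise, minimum 14, maximum 50 passages; MIC read by macrodilution.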

[20] = tested on: Streptococcus pneumoniae; assay: Antimicrobial activity against drug-resistant Streptococcus pneumoniae isolate 3665 by NCCLS M7-A7 method
[21] = tested on: Streptococcus pneumoniae; assay: Antimicrobial activity against drug-resistant Streptococcus pneumoniae isolate 1077 after 49 passages with clindamycin measured after 10 antibiotic-free subculture by multi-step resistance selection technique
[22] = tested on: Streptococcus pneumoniae; assay: Antimicrobial activity against drug-resistant Streptococcus pneumoniae isolate 1077 after 29 passages with azithromycin measured after 10 antibiotic-free subculture by multi-step resistance selection technique; method in brief: as §1
[23] = tested on: Streptococcus pneumoniae; assay: Antimicrobial activity against drug-resistant Streptococcus pneumoniae isolate 1077 after 50 passages by multi-step resistance selection technique; method in brief: as §2
[24] = tested on: Streptococcus pneumoniae; assay: Antimicrobial activity against drug-resistant Streptococcus pneumoniae isolate 1077 by NCCLS M7-A7 method
[25] = tested on: Streptococcus pneumoniae; assay: Antimicrobial activity against drug-resistant Streptococcus pneumoniae isolate 1076 after 14 passages with Telithromycin measured after 10 antibiotic-free subculture by multi-step resistance selection technique; method in brief: as §1
[26] = tested on: Streptococcus pneumoniae; assay: Antimicrobial activity against drug-resistant Streptococcus pneumoniae isolate 1076 by NCCLS M7-A7 method
[27] = tested on: Streptococcus pneumoniae; assay: Antimicrobial activity against drug-resistant Streptococcus pneumoniae isolate 1076 after 50 passages by multi-step resistance selection technique
Method in brief: as §2, with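 “MIC. […]” for “MIC.”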

[28] = tested on: Streptococcus pneumoniae; assay: Antimicrobial activity against drug-resistant Streptococcus pneumoniae isolate 3009 after 19 passages with moxifloxacin measured after 10 antibiotic-free subculture by multi-step resistance selection technique; method in brief: as §1
[29] = tested on: Streptococcus pneumoniae; assay: Antimicrobial activity against drug-resistant Streptococcus pneumoniae isolate 3009 after 18 passages with levofloxacin measured after 10 antibiotic-free subculture by multi-step resistance selection technique; method in brief: as §1
[30] = tested on: Streptococcus pneumoniae; assay: Antimicrobial activity against drug-resistant Streptococcus pneumoniae isolate 3009 by NCCLS M7-A7 method
[31] = tested on: Streptococcus pneumoniae; assay: Antimicrobial activity against drug-resistant Streptococcus pneumoniae isolate 37 by NCCLS M7-A7 method
[32] = tested on: Streptococcus pneumoniae; assay: Antimicrobial activity against drug-resistant Streptococcus pneumoniae isolate 37 after 50 passages by multi-step resistance selection technique
Method in brief: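 Daily serial passage in broth at subinhibitory drug levels: 1 ml cation-adjusted Mueller-Hinton broth with 5% lysed horse blood; fresh broth for tigecycline. Each day 10 μl inoculum taken from the tube one to two dilutions below MIC matching growth-control turbidity, used to set next MIC.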

[33] = tested on: Streptococcus pneumoniae; assay: Antimicrobial activity against drug-resistant Streptococcus pneumoniae isolate 37 after 14 passages with Telithromycin measured after 10 antibiotic-free subculture by multi-step resistance selection technique
[34] = tested on: Streptococcus pneumoniae; assay: Antimicrobial activity against drug-resistant Streptococcus pneumoniae isolate 3413 by NCCLS M7-A7 method
[35] = tested on: Streptococcus pneumoniae; assay: Antimicrobial activity against drug-resistant Streptococcus pneumoniae isolate 3413 after 50 passages by multi-step resistance selection technique; method in brief: as §2
[36] = tested on: Streptococcus pneumoniae; assay: Antimicrobial activity against drug-resistant Streptococcus pneumoniae isolate 3676 after 44 passages with clarithromycin measured after 10 antibiotic-free subculture by multi-step resistance selection technique
[37] = tested on: Streptococcus pneumoniae; assay: Antimicrobial activity against drug-resistant Streptococcus pneumoniae isolate 3676 by NCCLS M7-A7 method
[38] = tested on: Streptococcus pneumoniae; assay: Antimicrobial activity against drug-resistant Streptococcus pneumoniae isolate 3665 after 14 passages with Telithromycin measured after 10 antibiotic-free subculture by multi-step resistance selection technique

## CO/N=C1\CN(c2nc3c(cc2F)c(=O)c(C(=O)O)cn3C2CC2)CC1CN (stereo not drawn) [GEMIFLOXACIN]
[1]
  MIC: 0.5 µg/mL (≈ 1.28 µM)
[2]
  MIC: 0.016 µg/mL (≈ 0.0411 µM)
[3]
  MIC: 0.03 µg/mL (≈ 0.077 µM)
[4]
  MIC: 0.016 µg/mL (≈ 0.0411 µM)
[5]
  MIC: 0.03 µg/mL (≈ 0.077 µM)
[6]
  MIC: 0.06 µg/mL (≈ 0.154 µM)
[7]
  MIC: 0.016 µg/mL (≈ 0.0411 µM)
[8]
  MIC: 0.03 µg/mL (≈ 0.077 µM)
[9]
  MIC: 0.03 µg/mL (≈ 0.077 µM)
[10]
  MIC: 0.03 µg/mL (≈ 0.077 µM)
[11]
  MIC: 0.06 µg/mL (≈ 0.154 µM)
[12]
  MIC: 0.016 µg/mL (≈ 0.0411 µM)
[13]
  MIC: 0.03 µg/mL (≈ 0.077 µM)
[14]
  MIC: 0.06 µg/mL (≈ 0.154 µM)
[15]
  MIC: 0.016 µg/mL (≈ 0.0411 µM)
[16]
  MIC: 2 µg/mL (≈ 5.14 µM)
[17]
  MIC: 0.25 µg/mL (≈ 0.642 µM)
[18]
  MIC: 0.25 µg/mL (≈ 0.642 µM)
[19]
  MIC: 0.06 µg/mL (≈ 0.154 µM)
[20]
  MIC: 0.016 µg/mL (≈ 0.0411 µM)
[21]
  MIC: 0.25 µg/mL (≈ 0.642 µM)
[22]
  MIC: 0.25 µg/mL (≈ 0.642 µM)
[23]
  MIC: 1 µg/mL (≈ 2.57 µM)
[24]
  MIC: 0.25 µg/mL (≈ 0.642 µM)
[25]
  MIC: 0.25 µg/mL (≈ 0.642 µM)
[26]
  MIC: 0.25 µg/mL (≈ 0.642 µM)
[27]
  MIC: 0.5 µg/mL (≈ 1.28 µM)
[28]
  MIC: 0.125 µg/mL (≈ 0.321 µM)
[29]
  MIC: 1 µg/mL (≈ 2.57 µM)
[30]
  MIC: 0.016 µg/mL (≈ 0.0411 µM)
[31]
  MIC: 0.016 µg/mL (≈ 0.0411 µM)
[32]
  MIC: 0.016 µg/mL (≈ 0.0411 µM)
[33]
  MIC: 0.03 µg/mL (≈ 0.077 µM)
[34]
  MIC: 0.016 µg/mL (≈ 0.0411 µM)
[35]
  MIC: 0.016 µg/mL (≈ 0.0411 µM)
[36]
  MIC: 0.03 µg/mL (≈ 0.077 µM)
[37]
  MIC: 0.016 µg/mL (≈ 0.0411 µM)
[38]
  MIC: 0.03 µg/mL (≈ 0.077 µM)

Reference: ChEMBL document CHEMBL1151428, “Capability of 11 antipneumococcal antibiotics to select for resistance by multistep and single-step methodologies” (2007)
